Reference: ChEMBL document CHEMBL5260822, “Structure-based design and synthesis of 2,4-diaminopyrimidines as EGFR L858R/T790M selective inhibitors for NSCLC” (Eur J Med Chem, 2017)
Active and inactive are the calls of the source. The rule behind the calls is not given here.

Tests used:
[1] = biological target: T1, Epidermal growth factor receptor (Homo sapiens, UniProt P00533); assay: Inhibition of EGFR phosphorylation in EGF-stimulated human A-431 cells harboring wild type EGFR at 100 nM and measured after 2 hrs by Western blot analysis; type: cell-based
T1 sequence (P00533 whole entry): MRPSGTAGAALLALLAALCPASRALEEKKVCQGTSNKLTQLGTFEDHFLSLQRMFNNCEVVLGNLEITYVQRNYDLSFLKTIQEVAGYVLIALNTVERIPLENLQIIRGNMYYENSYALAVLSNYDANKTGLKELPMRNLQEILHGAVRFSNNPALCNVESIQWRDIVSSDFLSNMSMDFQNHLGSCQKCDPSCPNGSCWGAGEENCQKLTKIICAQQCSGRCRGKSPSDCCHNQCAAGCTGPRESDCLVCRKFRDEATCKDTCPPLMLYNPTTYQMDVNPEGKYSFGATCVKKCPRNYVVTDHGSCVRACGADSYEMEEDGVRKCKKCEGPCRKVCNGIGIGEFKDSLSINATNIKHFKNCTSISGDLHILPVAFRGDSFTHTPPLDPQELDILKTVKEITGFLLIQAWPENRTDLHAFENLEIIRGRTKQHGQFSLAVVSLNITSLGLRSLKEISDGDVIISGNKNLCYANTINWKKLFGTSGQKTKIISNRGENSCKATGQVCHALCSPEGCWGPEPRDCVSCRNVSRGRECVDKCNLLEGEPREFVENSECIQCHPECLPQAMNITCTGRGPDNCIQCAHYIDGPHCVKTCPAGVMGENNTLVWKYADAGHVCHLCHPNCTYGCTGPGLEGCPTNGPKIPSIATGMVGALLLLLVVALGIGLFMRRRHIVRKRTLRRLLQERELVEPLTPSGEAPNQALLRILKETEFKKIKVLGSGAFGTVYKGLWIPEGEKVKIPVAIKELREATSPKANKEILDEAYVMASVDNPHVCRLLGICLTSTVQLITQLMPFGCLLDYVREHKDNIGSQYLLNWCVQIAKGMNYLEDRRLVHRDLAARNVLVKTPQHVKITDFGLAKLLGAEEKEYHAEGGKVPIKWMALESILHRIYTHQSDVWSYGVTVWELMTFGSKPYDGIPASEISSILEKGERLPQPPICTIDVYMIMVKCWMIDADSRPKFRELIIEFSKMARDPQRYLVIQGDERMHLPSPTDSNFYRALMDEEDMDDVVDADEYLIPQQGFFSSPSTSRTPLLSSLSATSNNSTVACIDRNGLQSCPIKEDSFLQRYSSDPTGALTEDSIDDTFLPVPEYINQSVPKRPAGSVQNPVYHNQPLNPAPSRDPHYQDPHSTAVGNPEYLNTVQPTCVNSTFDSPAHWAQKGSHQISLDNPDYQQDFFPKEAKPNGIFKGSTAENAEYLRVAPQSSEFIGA
Procedure, shortened: (§1)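 Cells treated with compound for 2 h, then stimulated with EGF for 15 min and lysed. Lysates cleared at 12,000 × g (10 min, 4 °C), protein measured by Bradford assay, and equal amounts run on 8% SDS-PAGE and blotted to nitrocellulose. Probed for p-EGFR (Y1068), EGFR, p-ERK (T202/Y204), ERK, with tubulin or GAPDH as loading controls.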

[2] = test system: NCI-H1975; assay: Inhibition of Erk signalling in EGF-stimulated human NCI-H1975 cells harboring EGFR L858R/T790M double mutant assessed as decrease in p-ERK level at 0.1 to 100 nM and measured after 2 hrs by Western blot analysis; type: cell-based; details: dose 0.1-100 nM; procedure, shortened: as §1
[3] = test system: NCI-H1975; assay: Inhibition of Akt signalling in EGF-stimulated human NCI-H1975 cells harboring EGFR L858R/T790M double mutant assessed as […] at 0.1 to 100 nM and measured after 2 hrs by Western blot analysis; type: cell-based; details: dose 0.1-100 nM
[4] = test system: Epidermal growth factor receptor (Homo sapiens), P00533 [L858R,T790M]; assay: Inhibition of EGFR phosphorylation in EGF-stimulated human NCI-H1975 cells harboring EGFR L858R/T790M double mutant at 0.1 to 100 nM and measured after 2 hrs by Western blot analysis; type: cell-based; details: dose 0.1-100 nM; procedure, shortened: as §1
Epidermal growth factor receptor (Homo sapiens), P00533 [L858R,T790M], sequence (P00533 whole entry T790M/L858R, looked up): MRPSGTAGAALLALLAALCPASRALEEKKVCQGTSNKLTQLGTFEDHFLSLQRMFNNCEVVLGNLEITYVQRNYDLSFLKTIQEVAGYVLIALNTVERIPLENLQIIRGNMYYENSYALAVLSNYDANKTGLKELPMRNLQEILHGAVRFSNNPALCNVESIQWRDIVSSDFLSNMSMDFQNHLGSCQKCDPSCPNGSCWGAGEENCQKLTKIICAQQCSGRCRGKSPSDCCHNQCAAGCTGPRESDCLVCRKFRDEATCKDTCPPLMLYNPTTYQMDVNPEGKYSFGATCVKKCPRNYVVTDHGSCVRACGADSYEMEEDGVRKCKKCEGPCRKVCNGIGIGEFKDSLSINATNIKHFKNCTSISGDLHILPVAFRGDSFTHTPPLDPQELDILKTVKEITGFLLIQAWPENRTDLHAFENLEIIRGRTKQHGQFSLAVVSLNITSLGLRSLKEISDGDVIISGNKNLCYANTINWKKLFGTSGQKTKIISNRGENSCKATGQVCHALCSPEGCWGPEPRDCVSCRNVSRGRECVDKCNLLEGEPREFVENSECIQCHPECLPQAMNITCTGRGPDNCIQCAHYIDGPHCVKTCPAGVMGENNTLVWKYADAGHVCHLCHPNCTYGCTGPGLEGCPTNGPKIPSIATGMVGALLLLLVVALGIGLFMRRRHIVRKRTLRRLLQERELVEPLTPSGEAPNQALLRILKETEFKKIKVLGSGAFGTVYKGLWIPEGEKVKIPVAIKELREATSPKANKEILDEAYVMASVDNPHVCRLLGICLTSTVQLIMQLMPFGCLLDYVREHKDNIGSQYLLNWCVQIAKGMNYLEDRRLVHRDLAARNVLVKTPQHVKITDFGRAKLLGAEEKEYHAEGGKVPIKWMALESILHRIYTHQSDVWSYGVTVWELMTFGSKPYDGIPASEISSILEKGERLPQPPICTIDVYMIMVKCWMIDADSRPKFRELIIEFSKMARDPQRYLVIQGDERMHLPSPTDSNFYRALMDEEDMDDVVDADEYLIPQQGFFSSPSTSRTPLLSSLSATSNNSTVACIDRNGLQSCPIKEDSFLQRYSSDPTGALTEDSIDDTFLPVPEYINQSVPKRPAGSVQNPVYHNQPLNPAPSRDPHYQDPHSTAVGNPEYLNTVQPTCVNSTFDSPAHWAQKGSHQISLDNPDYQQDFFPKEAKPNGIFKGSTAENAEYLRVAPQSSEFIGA

[5] = test system: NCI-H1975; assay: Antiproliferative activity against human NCI-H1975 cells harboring EGFR L858R/T790M double mutant assessed as inhibition of cell proliferation incubated for 72 hrs by sulforhodamine B colorimetric assay; type: functional, cell-based; details: NCI-H1975, 72 h
[6] = test system: A-431; assay: Antiproliferative activity against human A-431 cells harboring wild type EGFR assessed as inhibition of cell proliferation incubated for 72 hrs by sulforhodamine B colorimetric assay; type: functional, cell-based; details: A-431, 72 h
[7] = biological target: Epidermal growth factor receptor (Homo sapiens, UniProt P00533, L858R/T790M); assay: Inhibition of EGFR L858R/T790M mutant (unknown origin) expressed in baculovirus expression system by ELISA
[8] = biological target: T1, Epidermal growth factor receptor; assay: Inhibition of wild type EGFR (unknown origin) expressed in baculovirus expression system by ELISA
[9] = Toxicity in BALB/c nude mouse xenografted with human NCI-H1975 cells harboring EGFR L858R/T790M mutant assessed as morphological changes in kidney at 15 to 30 mg/kg, po for 18 days by hematoxylin and eosin staining based microscopic analysis; type: organism-based; details: in vivo, 432 h, dose 15-30 mg/kg, time 18 day
Procedure, shortened: (§2)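 H1975 subcutaneous xenografts were grown in female BALB/cA nu/nu mice (n = 6 per group), dosed at 15 or 30 mg/kg/day for 18 days or with vehicle. At the end the mice were sacrificed. Heart, kidney and liver were harvested, processed and stained with hematoxylin and eosin for routine histological examination.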

[10] = Toxicity in BALB/c nude mouse xenografted with human NCI-H1975 cells harboring EGFR L858R/T790M mutant assessed as morphological changes in liver at 15 to 30 mg/kg, po for 18 days by hematoxylin and eosin staining based microscopic analysis; type: organism-based; details: in vivo, 432 h, dose 15-30 mg/kg, time 18 day; procedure, shortened: as §2
[11] = test system: Epidermal growth factor receptor (Homo sapiens), P00533 [L858R,T790M]; assay: In vivo inhibition of EGFR in BALB/c nude mouse xenografted with human NCI-H1975 cells harboring EGFR L858R/T790M mutant assessed as decrease in phosphorylated-EGFR level at 15 to 30 mg/kg, po for 18 days by western blot analysis; type: functional, organism-based; details: dose 15-30 mg/kg, time 18.0 day
[12] = test system: NCI-H1975; assay: Antitumor activity against human NCI-H1975 cells harboring EGFR L858R/T790M mutant xenografted in BALB/c nude mouse assessed as tumor cell proliferation at 15 to 30 mg/kg, po for 18 days by Ki-67 staining based immunohistochemical analysis; type: functional, organism-based; details: dose 15-30 mg/kg, time 18.0 day
Procedure, shortened: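 H1975 xenograft tumors from nude mice (n = 6/group, daily dosing 18 days) were harvested, fixed in 10% formalin, paraffin-embedded and cut into 5 µm sections. Sections deparaffinized and incubated with primary anti-Ki-67 antibody at room temperature; immunoreactivity visualized with DAB.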

[13] = Toxicity in BALB/c nude mouse xenografted with human NCI-H1975 cells harboring EGFR L858R/T790M mutant assessed as morphological changes in heart at 15 to 30 mg/kg, po for 18 days by hematoxylin and eosin staining based microscopic analysis; type: organism-based; details: in vivo, 432 h, dose 15-30 mg/kg, time 18 day; procedure, shortened: as §2
[14] = Toxicity in BALB/c nude mouse xenografted with human NCI-H1975 cells harboring EGFR L858R/T790M mutant assessed as body weight loss at 15 to 30 mg/kg, po for 18 days; type: organism-based; details: in vivo, 432 h, dose 15-30 mg/kg, time 18 day
Procedure, shortened: (§3)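 Female BALB/cA nu/nu mice were given 1 × 10^6 H1975 cells in 0.1 mL PBS subcutaneously in the right flank. At an average tumour volume of 100 mm3 (about 18 days post-implantation) they were randomised, n = 6 per group. Groups received 15 or 30 mg/kg/day for 18 consecutive days or vehicle. Mice were kept at constant room temperature, 12/12-h light/dark, with standard diet and water ad lib.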

[15] = Toxicity in BALB/c nude mouse xenografted with human NCI-H1975 cells harboring EGFR L858R/T790M mutant assessed as mortality at 15 to 30 mg/kg, po for 18 days; type: organism-based; details: in vivo, 432 h, dose 15-30 mg/kg, time 18 day; procedure, shortened: as §3
[16] = test system: NCI-H1975; assay: Antitumor activity against human NCI-H1975 cells harboring EGFR L858R/T790M mutant xenografted in BALB/c nude mouse assessed as tumor growth inhibition at 30 mg/kg, po for 18 days; type: functional; details: NCI-H1975, 432 h, time 18 day, read-out: TGI
Procedure, shortened: (§4)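 H1975 cells (1 × 10^6 in 0.1 mL PBS) injected subcutaneously into the right flank of female nude mice. At mean tumor volume of about 100 mm3 (roughly 18 days), mice randomized, n = 6 per group, and dosed once daily for 18 days against a vehicle group. Tumor volume (0.5 × L × W²) measured every 2–3 days; tumors weighed at sacrifice. Data given as mean ± SEM.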

[17] = test system: NCI-H1975; assay: Antitumor activity against human NCI-H1975 cells harboring EGFR L858R/T790M mutant xenografted in BALB/c nude mouse assessed as tumor growth inhibition at 15 mg/kg, po for 18 days; type: functional; details: NCI-H1975, 432 h, time 18 day, read-out: TGI; procedure, shortened: as §4
[18] = Oral bioavailability in Sprague-Dawley rat at 10 mg/kg and measured after 24 hrs by LC-MS/MS analysis; type: ADME, organism-based; details: in vivo
Procedure, shortened: (§5)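 Male Sprague–Dawley rats (190–220 g) dosed by oral gavage at 10 mg/kg in 5% DMSO / 95% HP-β-CD aqueous solution (20%); iv reference arm at 1 mg/kg. Blood sampled at 0.25, 0.5, 1, 2, 4, 6, 8 and 24 h, centrifuged (8000 × g, 6 min), and plasma quantified by LC–MS/MS.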

[19] = AUC (0 to infinity) in Sprague-Dawley rat at 10 mg/kg, po and measured after 24 hrs by LC-MS/MS analysis; type: ADME, organism-based; design: dose 10 mg/kg, time 24 hrs, route po; details: in vivo; procedure, shortened: as §5
[20] = Cmax in Sprague-Dawley rat at 10 mg/kg, po and measured after 24 hrs by LC-MS/MS analysis; type: ADME, organism-based; design: dose 10 mg/kg, time 24 hrs, route po; details: in vivo; procedure, shortened: as §5
[21] = Half life in Sprague-Dawley rat at 10 mg/kg, po and measured after 24 hrs by LC-MS/MS analysis; type: ADME, organism-based; details: in vivo; procedure, shortened: as §5
[22] = Volume of distribution at steady state in Sprague-Dawley rat at 1 mg/kg, iv and measured after 24 hrs by LC-MS/MS analysis; type: ADME, organism-based; details: in vivo, read-out: Vdss
[23] = Clearance in Sprague-Dawley rat at 1 mg/kg, iv and measured after 24 hrs by LC-MS/MS analysis; type: ADME, organism-based; details: in vivo
[24] = AUC (0 to infinity) in Sprague-Dawley rat at 1 mg/kg, iv and measured after 24 hrs by LC-MS/MS analysis; type: ADME, organism-based; design: time 24 hrs, dose 1 mg/kg, route iv; details: in vivo
[25] = Half life in Sprague-Dawley rat at 1 mg/kg, iv and measured after 24 hrs by LC-MS/MS analysis; type: ADME, organism-based; details: in vivo
[26] = Cmax in Sprague-Dawley rat at 1 mg/kg, iv and measured after 24 hrs by LC-MS/MS analysis; type: ADME, organism-based; design: dose 1 mg/kg, time 24 hrs, route iv; details: in vivo
[27] = biological target: Tyrosine-protein kinase BTK (Homo sapiens) (UniProt Q06187); assay: Inhibition of BTK (unknown origin) at 1000 nM by DiscoverX KINOMEscan assay
[28] = biological target: Focal adhesion kinase 1 (Homo sapiens) (UniProt Q05397); assay: Inhibition of FAK (unknown origin) at 1000 nM by DiscoverX KINOMEscan assay
[29] = biological target: Insulin receptor (Homo sapiens) (UniProt P06213); assay: Inhibition of INSR (unknown origin) at 1000 nM by DiscoverX KINOMEscan assay
Insulin receptor (Homo sapiens), sequence (P06213 28-758 limits assumed): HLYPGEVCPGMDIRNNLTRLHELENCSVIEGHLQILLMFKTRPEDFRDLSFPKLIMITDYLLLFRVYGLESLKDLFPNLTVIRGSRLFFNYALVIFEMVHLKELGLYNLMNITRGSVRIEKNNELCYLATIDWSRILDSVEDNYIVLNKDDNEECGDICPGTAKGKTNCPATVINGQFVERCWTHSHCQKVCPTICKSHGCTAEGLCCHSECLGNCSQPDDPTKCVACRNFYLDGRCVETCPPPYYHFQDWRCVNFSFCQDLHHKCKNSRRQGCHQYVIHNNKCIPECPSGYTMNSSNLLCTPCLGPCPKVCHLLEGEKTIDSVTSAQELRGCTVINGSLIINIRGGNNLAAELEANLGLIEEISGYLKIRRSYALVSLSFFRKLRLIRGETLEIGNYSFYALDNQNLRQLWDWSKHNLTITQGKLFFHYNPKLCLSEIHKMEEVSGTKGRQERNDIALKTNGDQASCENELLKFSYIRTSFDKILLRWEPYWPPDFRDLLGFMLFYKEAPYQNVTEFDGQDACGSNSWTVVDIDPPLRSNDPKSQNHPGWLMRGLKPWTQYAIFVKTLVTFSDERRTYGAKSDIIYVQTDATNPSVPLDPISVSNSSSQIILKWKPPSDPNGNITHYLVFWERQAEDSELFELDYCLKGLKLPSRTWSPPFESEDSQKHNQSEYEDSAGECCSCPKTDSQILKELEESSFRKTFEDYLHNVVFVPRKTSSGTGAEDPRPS
Insulin receptor (Homo sapiens), sequence (P06213 763-1382 limits assumed): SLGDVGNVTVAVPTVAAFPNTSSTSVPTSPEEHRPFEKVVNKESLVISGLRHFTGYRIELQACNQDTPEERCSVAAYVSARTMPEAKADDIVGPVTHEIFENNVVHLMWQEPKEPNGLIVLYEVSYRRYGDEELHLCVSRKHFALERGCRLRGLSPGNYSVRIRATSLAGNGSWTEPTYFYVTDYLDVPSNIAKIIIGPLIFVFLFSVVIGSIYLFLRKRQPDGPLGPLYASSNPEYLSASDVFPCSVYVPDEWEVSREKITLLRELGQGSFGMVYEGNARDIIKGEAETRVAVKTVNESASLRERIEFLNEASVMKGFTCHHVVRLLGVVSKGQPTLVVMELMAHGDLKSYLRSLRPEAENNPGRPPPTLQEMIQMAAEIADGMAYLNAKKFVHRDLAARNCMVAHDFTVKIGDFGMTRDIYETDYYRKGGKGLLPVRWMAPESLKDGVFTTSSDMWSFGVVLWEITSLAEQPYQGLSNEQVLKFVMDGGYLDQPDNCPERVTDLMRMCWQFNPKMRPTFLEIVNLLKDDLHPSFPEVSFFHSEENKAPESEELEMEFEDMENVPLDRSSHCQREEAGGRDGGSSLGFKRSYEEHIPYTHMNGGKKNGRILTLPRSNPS

[30] = biological target: Tyrosine-protein kinase JAK2 (Homo sapiens) (UniProt O60674); assay: Inhibition of JAK2 (unknown origin) at 1000 nM by DiscoverX KINOMEscan assay
Tyrosine-protein kinase JAK2 (Homo sapiens), sequence (O60674 whole entry): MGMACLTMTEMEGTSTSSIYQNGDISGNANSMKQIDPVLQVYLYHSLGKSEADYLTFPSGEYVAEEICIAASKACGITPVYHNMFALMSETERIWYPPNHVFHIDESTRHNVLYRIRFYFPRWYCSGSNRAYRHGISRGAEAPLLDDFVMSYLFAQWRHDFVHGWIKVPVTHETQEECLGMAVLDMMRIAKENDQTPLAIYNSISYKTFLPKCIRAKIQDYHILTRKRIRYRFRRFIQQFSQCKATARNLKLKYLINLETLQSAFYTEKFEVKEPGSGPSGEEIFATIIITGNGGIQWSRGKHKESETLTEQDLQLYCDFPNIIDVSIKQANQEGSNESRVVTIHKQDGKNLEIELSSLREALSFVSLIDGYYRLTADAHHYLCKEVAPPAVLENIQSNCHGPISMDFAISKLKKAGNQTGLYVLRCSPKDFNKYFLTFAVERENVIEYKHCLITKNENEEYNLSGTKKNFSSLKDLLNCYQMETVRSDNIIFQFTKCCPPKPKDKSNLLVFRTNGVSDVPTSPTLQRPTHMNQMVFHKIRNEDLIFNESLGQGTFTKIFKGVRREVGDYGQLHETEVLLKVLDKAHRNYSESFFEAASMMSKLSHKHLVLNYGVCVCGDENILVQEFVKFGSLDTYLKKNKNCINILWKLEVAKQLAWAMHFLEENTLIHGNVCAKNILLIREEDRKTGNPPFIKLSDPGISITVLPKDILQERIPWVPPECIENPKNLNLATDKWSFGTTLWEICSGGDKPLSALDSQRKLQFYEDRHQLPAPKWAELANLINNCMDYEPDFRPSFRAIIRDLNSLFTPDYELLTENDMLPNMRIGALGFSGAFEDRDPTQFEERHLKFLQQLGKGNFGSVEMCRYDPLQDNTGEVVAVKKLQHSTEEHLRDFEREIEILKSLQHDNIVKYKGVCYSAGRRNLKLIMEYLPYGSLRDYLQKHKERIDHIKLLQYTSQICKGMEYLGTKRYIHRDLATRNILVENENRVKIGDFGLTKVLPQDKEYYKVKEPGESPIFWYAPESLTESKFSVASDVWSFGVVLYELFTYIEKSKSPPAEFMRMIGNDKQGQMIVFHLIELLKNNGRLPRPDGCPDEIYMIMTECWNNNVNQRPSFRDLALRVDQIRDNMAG

[31] = test system: Epidermal growth factor receptor (Homo sapiens), P00533 [L858R,T790M]; details: NCI-H1975, dose 10.0 nM, time 2.0 hrs

C=CC(=O)Nc1cc(Nc2ncc(Br)c(Nc3ccc4c(c3)CCC4)n2)c(OC)cc1N1CCN(C)CC1
inhibition [1]: inactive | inhibition [2]: Dose-Dependent Effect | inhibition [3]: Dose-Dependent Effect | inhibition [4]: Dose-Dependent Effect | IC50 [5]: 276 nM | IC50 [6]: 2600 nM | IC50 [7]: 3.2 nM | IC50 [8]: 203 nM | Activity [9]: Non-Toxic | Activity [10]: Non-Toxic | inhibition [11]: Active | Activity [12]: Active | Activity [13]: Non-Toxic | Activity [14]: Non-Toxic | Activity [15]: Non-Toxic | inhibition in vivo at 30 mg/kg [16]: 77% | inhibition in vivo at 15 mg/kg [17]: 61% | F [18]: 35.58% | AUC [19]: 35.58 ng·h/mL | Cmax [20]: 452 ng/mL | half-life [21]: 3.54 h | Vd [22]: 4.83 L/kg | clearance [23]: 15.9 mL/min/kg | AUC [24]: 1052 ng·h/mL | half-life [25]: 5.17 h | Cmax [26]: 407 ng/mL | inhibition [27]: Active | inhibition [28]: Active | inhibition [29]: Active | inhibition [30]: Active | inhibition [31]: Active
